Two compounds from ChEMBL document CHEMBL4334444, “Studies of Jatrogossone A as a Reactive Oxygen Species Inducer in Cancer Cellular Models” (J Nat Prod, 2019) can be followed below.

Calls of active or inactive are those of the source. The rule behind the calls is not given here.

In series [1] the test system is KOPN-8. The experiment in a line: Induction of apoptosis in human KOPN8 cells assessed as decrease in caspase 3/7 level after 3 to 24 hrs by Western blot analysis. The series is classed as functional, cell-based. The essentials: (§1)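 Western blot of KOPN-8 and MCF-7 lysates made in RIPA-type buffer (Tris pH 7.5, Triton X-100, deoxycholate, SDS) with protease and phosphatase inhibitors. 30 μg protein per lane was run on 4–12% Bis-Tris SDS-PAGE and transferred to nitrocellulose. Blots were probed for cleaved caspase-7 and PARP-1 and detected with IR-dye secondaries. Menadione served as positive control: 10 μM in KOPN-8, 30 μM in MCF-7. Blots are representative of three independent experiments.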
For orientation: Immunoblotting shows a protein as a band on a membrane.

For series [2], the system named is MCF7. The experiment in a line: Induction of apoptosis in human MCF7 cells assessed as decrease in caspase 3/7 level after 3 to 24 hrs by Western blot analysis. The series is classed as functional, cell-based. Put shortly: as §1
The subject of series [3] is KOPN-8. The experiment in a line: Induction of mitochondrial membrane potential loss in human KOPN8 cells at 4 uM after 24 hrs by TMRM staining based flow cytometric analysis. In kind it is functional, cell-based. The essentials: (§2)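 TMRM flow cytometry. KOPN-8 (4 × 10^4 or 5 × 10^5 per well) or MCF-7 (2 × 10^4 or 2 × 10^5 per well) were seeded 24 h, then treated 24–48 h. FCCP 10 μM was added 10 min before staining as positive control. Cells were stained with TMRM 100 nM for 0.5 h, then PBS-washed, resuspended in PBS with 1% FBS and analysed by flow cytometry; DAPI flagged compromised cells.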

Series [4] has as its system KOPN-8. The experiment in a line: Induction of mitochondrial membrane potential loss in human KOPN8 cells at 30 uM by TMRM staining based flow cytometric analysis. Conditions: TDE = time-dependent effect. In kind it is functional, cell-based. Put shortly:
as §2
Background: Flow cytometry measures light scatter and fluorescence of single cells or particles in a stream.

For series [5], the system named is MCF7. The experiment in a line: Induction of ROS generation in human MCF7 cells at 30 uM incubated for 1 hr by CellROX green reagent based fluorescence assay. The series is classed as functional, cell-based. The essentials:
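CellROX green ROS assay: cells exposed 1 h at 37 °C (30 μM) with DMSO 0.5% (v/v) negative control, menadione 10 μM positive control, ± NAC (100 μM per figure legend). CellROX green added at 5 μM final, 30 min more; washed, fixed in 4% paraformaldehyde 15 min, fluorescence read at 485 ex/535 em. Mean and SD of at least three experiments; two-way ANOVA.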

Series [6] relates to U2OS. The experiment in a line: Induction of ROS generation in human U2OS cells at 30 uM incubated for 1 hr by CellROX green reagent based fluorescence assay. In kind it is functional, cell-based. Put shortly:
(§3)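 CellROX green assay in MCF-7 or U2OS cells. Cells were exposed to test compound for 1 h at 37 °C alongside 0.5% DMSO (negative control) and menadione 10–30 μM (positive control), with or without NAC (50–500 μM) as scavenger. CellROX was then added at 5 μM final for 30 min. Cells were PBS-washed, fixed in 4% paraformaldehyde for 15 min, and fluorescence read at 535 nm.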

Series [7] deals with MCF7. The experiment in a line: Induction of ROS generation in human MCF7 cells at 30 uM incubated for 1 hr in presence of NAC by CellROX green reagent based fluorescence assay. In kind it is functional, cell-based. Put shortly:
as §3

For series [8], the system named is U2OS. The experiment in a line: Induction of ROS generation in human U2OS cells at 30 uM incubated for 1 hr in presence of NAC by CellROX green reagent based fluorescence assay. The series is classed as functional, cell-based. Put shortly:
as §3

Series [9] deals with U2OS. The experiment in a line: Induction of mito-phagy in human U2OS cells transfected with mKeima-Red-Mito-7 at 1.25 to 2.5 uM incubated for 8 hrs by confocal scanning microscopic method. The series is classed as functional, cell-based. The essentials: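 U2OS stably expressing mKeima-Red-Mito-7 (G418 250 μg/mL selection, flow-sorted) were plated at 40 000 cells per well and incubated overnight. Cells were treated 8 h at 37 °C; DMSO 0.5% served as negative control. Live cells were imaged by confocal microscopy at 60×. Mitophagy was scored as the ratio of mitophagy-event fluorescence to cytoplasmic mitochondrial fluorescence. Values are mean and SD of at least three experiments.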

In series [10] the test system is B-ALL. The experiment in a line: Antiproliferative activity against mouse B-ALL cells harboring Bax/Bak double knockout mutant assessed as reduction in cell viability at 1 to 10 uM by CellTiter-Glo assay. In kind it is functional, cell-based. The essentials: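 CellTiter-Glo luminescent viability readout. Cells kept at 37 °C under 5% CO2. HMEC primary cells grown in basal medium with growth kit; leukemia lines and murine BCR-ABL (WT, Bax/Bak DKO) cultured per earlier description. Positive controls: staurosporine 25 μM, gambogic acid 10 μM, a toxic quinoline. At least two biological replicates in technical triplicate; luminescence normalized to untreated controls; EC50 computed.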
Background: Cellular ATP, detected with luciferase, serves as a proxy for viable cell number.

The test system of series [11] is KOPN-8. The experiment in a line: Induction of apoptosis in human KOPN8 cells assessed as increase in late apoptotic cells at 10 uM after 24 hrs by Annexin V-FITC and propidium iodide staining based flow cytometry relative to control. The series is classed as functional. Put shortly: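 KOPN-8 cells were plated at 1.00 × 10^6 per plate and held 12 h at 37 °C, then treated 24 h; positive control 2 μM staurosporine, vehicle DMSO. Cells were stained with Annexin V-FITC and PI and analysed by flow cytometry (FACSCalibur). Profiles are representative of three independent biological replicates.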

For series [12], the system named is KOPN-8. The experiment in a line: Induction of apoptosis in human KOPN8 cells assessed as increase in caspase 3/7 activity incubated for 24 hrs by caspase3/7 reagent based ApoTox-Glo triplex assay. In kind it is functional, cell-based. The essentials: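 ApoTox-Glo Triplex assay in KOPN-8 or U2OS cells. Cells were incubated 12 h at 37 °C, then treated 24 h across 100–0.15 μM. Viability (GF-AFC, 400Ex/505Em) and cytotoxicity (bis-AAF-R110, 485Ex/520Em) were read after 30 min at 37 °C. Caspase-Glo 3/7 luminescence was then read after 0.5 h at room temperature. Values are mean ± SEM of three independent experiments.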

In series [13] the test system is U2OS. The experiment in a line: Decrease in cell viability in human U2OS cells incubated for 24 hrs by GF-AFC reagent based ApoTox-Glo triplex assay. In kind it is functional. Put shortly: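 ApoTox-Glo Triplex: cells held 12 h at 37 °C, then treated 24 h (100−0.15 μM). Viability/cytotoxicity reagent added, shaken, 30 min at 37 °C; viability read as GF-AFC fluorescence at 400Ex/505Em. Caspase-Glo 3/7 then added, 0.5 h at room temperature, luminescence read. Mean ± SEM of three independent experiments.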

The test system of series [14] is KOPN-8. The experiment in a line: Induction of apoptosis in human KOPN8 cells assessed as increase in cleaved PARP 1 level at 1 to 100 uM after 24 hrs by Western blot analysis. The series is classed as functional, cell-based. Put shortly: as §1
Series [15] deals with MDA-MB-231. The experiment in a line: Induction of ROS colocalization in mitochondria of human MDA-MB-231 cells at 30 uM incubated for 1 hr by CellROX green reagent/mitotracker deep red staining based confocal microscopic method. The series is classed as functional, cell-based. Put shortly: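 MDA-MB-231 plated at 4 × 10^4/well in phenol-red-free medium, 12 h at 37 °C; for rescue, NAC 100 μM pretreatment 0.5 h. Compound 30 μM or DMSO for 1 h, then CellROX green 5 μM final, MitoTracker Deep Red 250 nM, Hoechst 33342 500 nM (0.5 h before imaging). Washed twice, live spinning-disk confocal at 63×; two independent experiments.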

Series [16] in a line: Stability in DMSO assessed as micheal adduct formation by measuring intact compound incubated for 16 hrs in presence of NAC by NMR analysis. In kind it is physicochemical.
For series [17], the system named is U2OS. The experiment in a line: Ratio of concentration required for induction of apoptosis in human U2OS cells to concentration required for induction of mito-phagy in human U2OS cells transfected with mKeima-Red-Mito-7. The series is classed as functional.

Regarding `CC1=C2CC(C)(C)/C=C/C(=O)/C(C)=C\C3=C[C@H](C)C[C@]3(O2)C1=O` [JATROPHONE], the Activity entry is “Dose-dependent effect” in series [1], “Dose-dependent effect” in series [2] and “Tde” in series [4]. The outcome in [3], in series [5], in series [6] and in series [9] was Active. The result in [7] and in [8] was inactive.

Regarding `CC(=O)O[C@H]1/C2=C/[C@@H](C)C(=O)C[C@H]3[C@@H](/C=C(\C)C(=O)[C@H]2C[C@H]1C)C3(C)C`, the inhibition result in series [10] was “Active”. Besides, the Activity in [11] was 15%; in series [12], “Dose-dependent effect”; in series [1], “Dose-dependent effect”; in series [2], “Dose-dependent effect”; in series [4], “Tde”. The inhibition entry in [13] was “Dose-dependent effect”. Also, the outcome in series [14], in [5], in series [6], in series [15] and in series [9] was Active. For the same compound, the result in [7] and in series [8] was inactive. The Stability result in series [16] is recorded as “Stable”. Further, in [17], the Ratio came out at 5.
